Experimental findings from the EternaBench riboswitch data are described below.

The apparent Kd is a dissociation constant that holds for the conditions of the assay.

The series deals with MS2 coat protein. Description: apparent Kd, MS2 coat protein; higher = weaker binding; RNA-MaP array; FMN 200 µM where present. Summed up:
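The apparent Kd is the median of filtered binding-curve fits, one per cluster, to green signal normalised to red-channel RNA signal and control-cluster median Fmax. The clusters were on Illumina sequencing chips, and stalled E. coli RNA polymerase had transcribed the designs on them. Titration used SNAP-549-labelled MS2 coat protein from 0.7 or 1.5 nM, doubling to 3 µM, without and then with constant ligand, in 100 mM Tris-HCl pH 7.5, 80 mM KCl, 4 mM MgCl2, BSA, DTT, yeast tRNA and Tween-20.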

The mark [1] stands for this setting: designed as: OFF switch for flavin mononucleotide, no ligand.
Setting [2] is: ligand present: flavin mononucleotide, designed as: OFF switch for flavin mononucleotide.
The mark [3] stands for this setting: designed as: ON switch for flavin mononucleotide, no ligand.
The mark [4] stands for this setting: ligand present: flavin mononucleotide, designed as: ON switch for flavin mononucleotide.

With “AGGAAGUUAGGAUAUGCUGCUCGUCACUUGCGUGAUGAGUAGCAGAAGGGACAUGAGGAUCACCCAUGUAAAAA”, the “apparent Kd” value reads like this: under setting [1], 44.2 nM; under setting [2], 22.7 nM.
For “AAAAAACAUGAGGAUCACCCAUGUCAAAAGACAUGAGGAUAUGUACAGACUUCGGUCUGUACAGAAGGCAUGUCUU”, the “apparent Kd” value was determined as 25.7 nM under setting [3] and 18.4 nM under setting [4].
For the sequence “CUCAGCUCGUCAGGAUAUACGUCACUGCGUCAGCAGUGUGGUAAGAUCACAUGAGGAUCACCCAUGUAGAAGGGACGAGCUGAU”, the “apparent Kd” value is, setting by setting: under setting [1], 13.7 nM; under setting [2], 278 nM.
The like results for “CGUCCGUGGGUAGUGAUCGUACAUGAGGAUCACCCAUGUGAGAAGGAUAUGCAUGCACAUGGACAGCAGAAGGUCUCAUAACAA” were, in that order, 69.4 nM and 353 nM.
In the same order, the values of “UUAUUUAGGUAGGAUAUCGAUAUUAAUCCCUAUCGAGAAGGGUCUACAUGAGGAUCACCCAUGUUAGCAUGUUU” are 21.5 nM and 21.3 nM.
In the same order, the values of “UAUAUAUAGGCAGGAUAUACAUGUAUAUAUAAUAUAUUAUAUAAUAUUACAUGAGGAUCACCCAUGUAGAAGGGCCAUAAUAUA” are 48.3 nM and 66.9 nM.
In the case of “AGUGCGUAUGUGAGGAUAUGCUGGUCCUUGGAUCAGCAGAAGGCACAUGAGGAUCACCCAUGUGGUGUCGUACU”, the “apparent Kd” value under setting [1] turned out to be 253 nM and the “apparent Kd” value under setting [2] worked out at 27.2 nM.
The like results for “GAUAGGACAGAGAAGGUACGUGCUAGAGAUACUAGCAAAAUUUCCUCACAUGAGGAUCACCCAUGUAAGGAUAUCUGUCCUAUC” were, in that order, 4.44 nM and 4.8 nM.
In the same order, the values of “ACAAAUGGAGGAUAUACAUGAGGAUCACCCAUGUUUAUCCUACAUAUGUGAUAAUCAUGUAGAAGGCCAUAUGA” are 16.5 nM and 12.5 nM.
For the sequence “GCACUGGAUGUAGGAUAUCAGGACGAUAAGUCCUGAGAAGGACAUGAGGAUCACCCAUGUAAAAACUUCCCAGUGCAUAAUAUA”, the “apparent Kd” value is 15.4 nM under setting [1] and 18 nM under setting [2].
The like results for “AAGAAGGACGCAGGAUAUCCAGGACCUCCCGCAGGAGAAGGGCGAAACAUGAGGAUCACCCAUACAUGAGGAUCACCCAUGUAA” were, in that order, 33 nM and 36.3 nM.
In the same order, the values of “CUCCGUGGCGAGAAGGACGGAAUUUAAGGUUCUGUAGGAUAUCGAAACAUGAGGAUCACCCAUGUAUUGAUCGGGUGCAGUGUG” are 26.9 nM and 32.2 nM.
In the case of “AAGAUGCGGAUAGGAUAUGGAAAUAAAUAAAGACCAGAAGGAUUGGUCACACAACAUGAGGAUCACCCAUGUGUGUGUUGUGAA”, the “apparent Kd” value is 13.9 nM under setting [1] and 10.6 nM under setting [2].
In the same order, the values of “AGGCGAGUAGGAUAUGCGUAUUUACGGGAAAGCUGGAUGAUACAUGAGGAUCACCCAUGUAGAAGGGCUCUGAA” are 19.2 nM and 15.3 nM.
In the case of “AGCUACGUUUCGUAGCAGUGUCAUCGAGAAGGCCUCAUUACAUGAGGAUCACCCAUGUAAGCAUGGGAGGAUAUCGAUGAUACA”, the “apparent Kd” value was 36.5 nM under setting [3] and 15.6 nM under setting [4].
“GUGUUACAUGAGGAUCACCCAUGUUGUUUUAGAUAAGGAUAUAUGGUAACGAGAGAAAUAAUAGAAGGUAUUAGGC”: the “apparent Kd” value is 33.4 nM under setting [3] and 23.1 nM under setting [4].
For the sequence “UAGAAAGAUUAAUAUGAUUACAUGAGGAUCACCCAUGUAUAUAAGGAUAUCGACGUCAAUGACGUCGAGAAGGUAUAUACAUAA”, the “apparent Kd” value by setting is: under setting [1], 66.3 nM; under setting [2], 198 nM.
The like results for “ACAUGAUAUGUAGGAUAUCACAUUAAUUGAUUAAUAUAUGAAUAUAGAAUUUGAGAAGGACAUUUACAUGAGGAUCACCCAUGU” were, in that order, 15.7 nM and 10.8 nM.
In the same order, the values of “GCACUUAGAGAGGUACCGUUACGAACAUGAGGAUCACCCAUGUAGGAUAUGCUAAUAGUAUUGAAGCAGAAGGACACUAAGUGC” are 7.21 nM and 30.4 nM.
The like results for “CUGAGGUCAGGAUAUGCAUGGCGGGACUUGCGUCGUGGCGUGCAGAAGGGACAUGAGGAUCACCCAUGUGGAGC” were, in that order, 86.7 nM and 249 nM.
For “UAUUUACAUGAGGAUCACCCAUGUCAGGAUAUGCUUCUAUCGUCGAAAGACGAUAGUUGCAGAAGGGACAAUAU”, the “apparent Kd” value reads like this: under setting [1], 58.6 nM; under setting [2], 106 nM.
Take “AAAAGACAUGAGGAUCACCCAUGUGAAAACGUGCAAGGAUAUGUGUGGAAACCGUACUAUACAGAAGGUGUGUGUC”: the “apparent Kd” value reads like this: under setting [3], 32 nM; under setting [4], 41.8 nM.
The like results for “CGCUACAGCCAGAAGGACAUGAGGAUCACCCAUGUAGGAUAUGGGAGACGAGGUCCAGUGUAGAGAAACUACGCUACUGUAGCG” were, in that order, 292 nM and 151 nM.
“UGCUGACGAGGAUAUACAUGAGGAUCACCCAUGUUGGUCAAGCGACGAUAGUCGCAAUGUAGAAGGCGUCAGCU”: the “apparent Kd” value by setting is: under setting [1], 483 nM; under setting [2], 208 nM.
